ChEMBL document CHEMBL1147809, “Tumor-cell-targeted methionine-enkephalin analogues containing unnatural amino acids: design, synthesis, and in vitro antitumor activity” (2006)
*1 amine or outer side, *2 acyl side, *3 side chain or, on linkers, in order; H or OH if unused. Where a SMILES comes first, the peptide text is derived from it. [ ]: non-standard residue; d: D form. X2 = O=C(C1(N[*:1])C2CC3CC(C2)CC1C3)[*:2]

Each compound was assayed on HeLa (assay: Antiproliferative activity against human HeLa cell line at 1000 uM relative to control).
Assay type: functional
Summary of the method: (§1)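 Cells from ATCC grown as monolayers in DMEM with 10% FBS, 2 mM glutamine, penicillin/streptomycin, 37 °C, 5% CO2. Seeded at 2 × 10^4 cells/mL, and after 24 h the medium was replaced with fresh medium containing compound (water/10% DMSO stock, PBS working dilutions 10^-3 to 10^-6 M). Exposure was 72 h, then MTT read-out. Growth % = (A_peptide − A_blank)/(A_control − A_blank) × 100, with inhibition taken relative to untreated cells. Values are means of three experiments run in triplicate.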
Compound `CSCC[C@H](NC(=O)[C@H](Cc1ccccc1)NC(=O)CNC(=O)C1(NC(=O)[C@@H](N)Cc2ccc(O)cc2)C2CC3CC(C2)CC1C3)C(=O)O` (stereo not given in full) (H-Y[X2]GFM-OH) has an inhibition at 1000 µM of 28%.

What follows are compounds tested on HBL (assay: Antiproliferative activity against human HBL cell line at 10 uM relative to control).
Assay type: functional
Summary of the method: as §1
`CSCC[C@H](NC(=O)[C@H](Cc1ccccc1)NC(=O)CNC(=O)C1(NC(=O)[C@@H](N)Cc2ccc(O)cc2)C2CC3CC(C2)CC1C3)C(=O)O` (stereo not given in full) (H-Y[X2]GFM-OH) showed an inhibition at 10 µM of 1.4%.

What follows are compounds tested on HBL (assay: Antiproliferative activity against human HBL cell line at 100 uM relative to control).
Assay type: functional
Summary of the method: as §1
For `CSCC[C@H](NC(=O)[C@H](Cc1ccccc1)NC(=O)CNC(=O)C1(NC(=O)[C@@H](N)Cc2ccc(O)cc2)C2CC3CC(C2)CC1C3)C(=O)O` (stereo not given in full) (H-Y[X2]GFM-OH), the inhibition at 100 µM was 2.4%.

Each compound was assayed on HBL (assay: Antiproliferative activity against human HBL cell line at 1000 uM relative to control).
Assay type: functional
Summary of the method: as §1
`CSCC[C@H](NC(=O)[C@H](Cc1ccccc1)NC(=O)CNC(=O)C1(NC(=O)[C@@H](N)Cc2ccc(O)cc2)C2CC3CC(C2)CC1C3)C(=O)O` (stereo not given in full) (H-Y[X2]GFM-OH) showed an inhibition at 1000 µM of 18.3%.

The compounds below were run on HT-29 (assay: Antiproliferative activity against human HT29 cell line at 10 uM relative to control).
Assay type: functional
Summary of the method: as §1
Compound `CSCC[C@H](NC(=O)[C@H](Cc1ccccc1)NC(=O)CNC(=O)C1(NC(=O)[C@@H](N)Cc2ccc(O)cc2)C2CC3CC(C2)CC1C3)C(=O)O` (stereo not given in full) (H-Y[X2]GFM-OH) has an inhibition at 10 µM of 11%.

Each compound was assayed on HT-29 (assay: Antiproliferative activity against human HT29 cell line at 100 uM relative to control).
Assay type: functional
Summary of the method: as §1
`CSCC[C@H](NC(=O)[C@H](Cc1ccccc1)NC(=O)CNC(=O)C1(NC(=O)[C@@H](N)Cc2ccc(O)cc2)C2CC3CC(C2)CC1C3)C(=O)O` (stereo not given in full) (H-Y[X2]GFM-OH) showed an inhibition at 100 µM of 7.9%.

What follows are compounds tested on HT-29 (assay: Antiproliferative activity against human HT29 cell line at 1000 uM relative to control).
Assay type: functional
Summary of the method: as §1
`CSCC[C@H](NC(=O)[C@H](Cc1ccccc1)NC(=O)CNC(=O)C1(NC(=O)[C@@H](N)Cc2ccc(O)cc2)C2CC3CC(C2)CC1C3)C(=O)O` (stereo not given in full) (H-Y[X2]GFM-OH) was tested, and the inhibition at 1000 µM was 23.7%.

Each compound was assayed on SW-620 (assay: Antiproliferative activity against human SW620 cell line at 10 uM relative to control).
Assay type: functional
Summary of the method: as §1
In the case of `CSCC[C@H](NC(=O)[C@H](Cc1ccccc1)NC(=O)CNC(=O)C1(NC(=O)[C@@H](N)Cc2ccc(O)cc2)C2CC3CC(C2)CC1C3)C(=O)O` (stereo not given in full) (H-Y[X2]GFM-OH), the inhibition at 10 µM is reported as 15.5%.

These compounds were tested on SW-620 (assay: Antiproliferative activity against human SW620 cell line at 100 uM relative to control).
Assay type: functional
Summary of the method: as §1
For `CSCC[C@H](NC(=O)[C@H](Cc1ccccc1)NC(=O)CNC(=O)C1(NC(=O)[C@@H](N)Cc2ccc(O)cc2)C2CC3CC(C2)CC1C3)C(=O)O` (stereo not given in full) (H-Y[X2]GFM-OH), the inhibition at 100 µM was 24.7%.

These compounds were tested on SW-620 (assay: Antiproliferative activity against human SW620 cell line at 1000 uM relative to control).
Assay type: functional
Summary of the method: as §1
For `CSCC[C@H](NC(=O)[C@H](Cc1ccccc1)NC(=O)CNC(=O)C1(NC(=O)[C@@H](N)Cc2ccc(O)cc2)C2CC3CC(C2)CC1C3)C(=O)O` (stereo not given in full) (H-Y[X2]GFM-OH), the inhibition at 1000 µM was 29%.

These compounds were tested on Caco-2 (assay: Antiproliferative activity against human Caco-2 cell line at 10 uM relative to control).
Assay type: functional
Summary of the method: as §1
In the case of `CSCC[C@H](NC(=O)[C@H](Cc1ccccc1)NC(=O)CNC(=O)C1(NC(=O)[C@@H](N)Cc2ccc(O)cc2)C2CC3CC(C2)CC1C3)C(=O)O` (stereo not given in full) (H-Y[X2]GFM-OH), the inhibition at 10 µM is reported as 8.4%.

The compounds below were run on Caco-2 (assay: Antiproliferative activity against human Caco-2 cell line at 100 uM relative to control).
Assay type: functional
Summary of the method: as §1
In the case of `CSCC[C@H](NC(=O)[C@H](Cc1ccccc1)NC(=O)CNC(=O)C1(NC(=O)[C@@H](N)Cc2ccc(O)cc2)C2CC3CC(C2)CC1C3)C(=O)O` (stereo not given in full) (H-Y[X2]GFM-OH), the inhibition at 100 µM is reported as 18.5%.

Each compound was assayed on Caco-2 (assay: Antiproliferative activity against human Caco-2 cell line at 1000 uM relative to control).
Assay type: functional
Summary of the method: as §1
`CSCC[C@H](NC(=O)[C@H](Cc1ccccc1)NC(=O)CNC(=O)C1(NC(=O)[C@@H](N)Cc2ccc(O)cc2)C2CC3CC(C2)CC1C3)C(=O)O` (stereo not given in full) (H-Y[X2]GFM-OH) gave an inhibition at 1000 µM of 10.6%.

What follows are compounds tested on MCF7 (assay: Antiproliferative activity against human MCF7 cell line at 1000 uM relative to control).
Assay type: functional
Summary of the method: as §1
With `CSCC[C@H](NC(=O)[C@H](Cc1ccccc1)NC(=O)CNC(=O)C1(NC(=O)[C@@H](N)Cc2ccc(O)cc2)C2CC3CC(C2)CC1C3)C(=O)O` (stereo not given in full) (H-Y[X2]GFM-OH) the inhibition at 1000 µM was 22.8%.

Each compound was assayed on HEp-2 (assay: Antiproliferative activity against human HEp2 cell line at 10 uM relative to control).
Assay type: functional
Summary of the method: as §1
For `CSCC[C@H](NC(=O)[C@H](Cc1ccccc1)NC(=O)CNC(=O)C1(NC(=O)[C@@H](N)Cc2ccc(O)cc2)C2CC3CC(C2)CC1C3)C(=O)O` (stereo not given in full) (H-Y[X2]GFM-OH), the inhibition at 10 µM was 10.1%.

Each compound was assayed on HEp-2 (assay: Antiproliferative activity against human HEp2 cell line at 100 uM relative to control).
Assay type: functional
Summary of the method: as §1
`CSCC[C@H](NC(=O)[C@H](Cc1ccccc1)NC(=O)CNC(=O)C1(NC(=O)[C@@H](N)Cc2ccc(O)cc2)C2CC3CC(C2)CC1C3)C(=O)O` (stereo not given in full) (H-Y[X2]GFM-OH) showed an inhibition at 100 µM of 16.8%.

Each compound was assayed on HEp-2 (assay: Antiproliferative activity against human HEp2 cell line at 1000 uM relative to control).
Assay type: functional
Summary of the method: as §1
Work on `CSCC[C@H](NC(=O)[C@H](Cc1ccccc1)NC(=O)CNC(=O)C1(NC(=O)[C@@H](N)Cc2ccc(O)cc2)C2CC3CC(C2)CC1C3)C(=O)O` (stereo not given in full) (H-Y[X2]GFM-OH) yielded an inhibition at 1000 µM of 36.1%.

What follows are compounds tested on HeLa (assay: Antiproliferative activity against human HeLa cell line at 10 uM relative to control).
Assay type: functional
Summary of the method: as §1
`CSCC[C@H](NC(=O)[C@H](Cc1ccccc1)NC(=O)CNC(=O)C1(NC(=O)[C@@H](N)Cc2ccc(O)cc2)C2CC3CC(C2)CC1C3)C(=O)O` (stereo not given in full) (H-Y[X2]GFM-OH) was tested, and the inhibition at 10 µM was 10.2%.

These compounds were tested on HeLa (assay: Antiproliferative activity against human HeLa cell line at 100 uM relative to control).
Assay type: functional
Summary of the method: as §1
`CSCC[C@H](NC(=O)[C@H](Cc1ccccc1)NC(=O)CNC(=O)C1(NC(=O)[C@@H](N)Cc2ccc(O)cc2)C2CC3CC(C2)CC1C3)C(=O)O` (stereo not given in full) (H-Y[X2]GFM-OH) was tested, and the inhibition at 100 µM was 13.3%.

These compounds were tested on SW-620 (assay: Antiproliferative activity against human SW620 cell line at 1 uM relative to control).
Assay type: functional
Summary of the method: as §1
`CSCC[C@H](NC(=O)[C@H](Cc1ccccc1)NC(=O)CNC(=O)C1(NC(=O)[C@@H](N)Cc2ccc(O)cc2)C2CC3CC(C2)CC1C3)C(=O)O` (stereo not given in full) (H-Y[X2]GFM-OH) was tested, and the inhibition at 1 µM was 12.2%.

Each compound was assayed on Caco-2 (assay: Antiproliferative activity against human Caco-2 cell line at 1 uM relative to control).
Assay type: functional
Summary of the method: as §1
Work on `CSCC[C@H](NC(=O)[C@H](Cc1ccccc1)NC(=O)CNC(=O)C1(NC(=O)[C@@H](N)Cc2ccc(O)cc2)C2CC3CC(C2)CC1C3)C(=O)O` (stereo not given in full) (H-Y[X2]GFM-OH) yielded an inhibition at 1 µM of 3%.

Each compound was assayed on HEp-2 (assay: Antiproliferative activity against human HEp2 cell line at 1 uM relative to control).
Assay type: functional
Summary of the method: as §1
For `CSCC[C@H](NC(=O)[C@H](Cc1ccccc1)NC(=O)CNC(=O)C1(NC(=O)[C@@H](N)Cc2ccc(O)cc2)C2CC3CC(C2)CC1C3)C(=O)O` (stereo not given in full) (H-Y[X2]GFM-OH), the inhibition at 1 µM was 1%.

Each compound was assayed on HeLa (assay: Antiproliferative activity against human HeLa cell line at 1 uM relative to control).
Assay type: functional
Summary of the method: as §1
`CSCC[C@H](NC(=O)[C@H](Cc1ccccc1)NC(=O)CNC(=O)C1(NC(=O)[C@@H](N)Cc2ccc(O)cc2)C2CC3CC(C2)CC1C3)C(=O)O` (stereo not given in full) (H-Y[X2]GFM-OH) gave an inhibition at 1 µM of 4.9%.

What follows are compounds tested on HBL (assay: Antiproliferative activity against human HBL cell line at 1 uM relative to control).
Assay type: functional
Summary of the method: as §1
For `CSCC[C@H](NC(=O)[C@H](Cc1ccccc1)NC(=O)CNC(=O)C1(NC(=O)[C@@H](N)Cc2ccc(O)cc2)C2CC3CC(C2)CC1C3)C(=O)O` (stereo not given in full) (H-Y[X2]GFM-OH), the inhibition at 1 µM was 0.8%.

Each compound was assayed on HT-29 (assay: Antiproliferative activity against human HT29 cell line at 1 uM relative to control).
Assay type: functional
Summary of the method: as §1
`CSCC[C@H](NC(=O)[C@H](Cc1ccccc1)NC(=O)CNC(=O)C1(NC(=O)[C@@H](N)Cc2ccc(O)cc2)C2CC3CC(C2)CC1C3)C(=O)O` (stereo not given in full) (H-Y[X2]GFM-OH) was tested, and the inhibition at 1 µM was 3.3%.
